According to ChEMBL document CHEMBL1124135, “Substituted 2-[(2-benzimidazolylsulfinyl)methyl]anilines as potential inhibitors of H+/K+ ATPase” (J Med Chem, 1988):

Experiments:
[1] = target: Potassium-transporting ATPase (Canis familiaris); assay: In vitro inhibitory activity against H+/K+ ATPase prepared from canine fundic mucosa
Canis familiaris [2] = assay: Inhibitory activity when administered intravenously in histamine-stimulated gastric fistula dog at 3 mg/kg, id; format: functional; conditions: Canis lupus familiaris, Stomach, in the assay text read “in” for “when administered intravenously in”
Summary of the method: (§1)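 Conscious gastric-fistula dogs fasted 18 h, given 3 mg/kg after a 30-min basal period. Histamine infused at 15 μg/kg per h, with gastric juice collected every 30 min for 4 h. Total acidity found by titration with 0.1 N NaOH to pH 7.0.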

Canis familiaris [3] = assay: Inhibitory activity when administered […] in histamine-stimulated gastric fistula dog at 3 mg/kg, id; Lethal at 10 mg/kg, id; format: functional, organism-based; conditions: Canis lupus familiaris, Stomach
Summary of the method: as §1

IC50 [1] [µM] | SMILES | inhibition in vivo at 3 mg/kg (Canis familiaris [2]) [%] | inhibition (Canis familiaris [3])
1.5 | Cc1ccc(C)c(C[S+]([O-])c2nc3cc(C(F)(F)F)ccc3[nH]2)c1N (stereo not given) |  | 
2.1 | COc1ccc2[nH]c([S+]([O-])Cc3c(N)cc(C)c(OC)c3C)nc2c1 (stereo not given) | 31 | 
4.2 | COc1ccc2[nH]c([S+]([O-])Cc3cc(C)ccc3N)nc2c1 (stereo not given) | 80 | 
60 | Cc1cc(Cl)cc(C[S+]([O-])c2nc3ccccc3[nH]2)c1N (stereo not given) |  | 
11 | COc1ccc2[nH]c([S+]([O-])Cc3ccccc3N)nc2c1 (stereo not given) | 78 | 
 | COc1ccc2[nH]c([S+]([O-])Cc3ncc(C)c(OC)c3C)nc2c1 (stereo not given) [OMEPRAZOLE] | 97 | 
> 100 | CC(=O)Nc1ccccc1C[S+]([O-])c1nc2ccccc2[nH]1 (stereo not given) | 37 | 
8.5 | COc1cccc(C[S+]([O-])c2nc3cc(C(F)(F)F)ccc3[nH]2)c1N (stereo not given) |  | 
25 | Nc1ccc(F)cc1C[S+]([O-])c1nc2ccccc2[nH]1 (stereo not given) |  | 
3.2 | Cc1cccc(C[S+]([O-])c2nc3ccccc3[nH]2)c1N (stereo not given) | 44 | 
0.7 | Cc1cccc(N)c1C[S+]([O-])c1nc2ccccc2[nH]1 (stereo not given) | 44 | 
3.9 | CCc1cccc(C[S+]([O-])c2nc3ccccc3[nH]2)c1N (stereo not given) | 21 | 
7.9 | Cc1ccc2[nH]c([S+]([O-])Cc3ccccc3N)nc2c1 (stereo not given) |  | 
> 100 | CCOC(=O)c1ccc(N)c(C[S+]([O-])c2nc3ccccc3[nH]2)c1 (stereo not given) | 7 | 
0.6 | Cc1ccc(C[S+]([O-])c2nc3ccccc3[nH]2)c(N)c1C (stereo not given) | 79 | 
1.6 | COc1ccc(N)c(C[S+]([O-])c2nc3ccccc3[nH]2)c1 (stereo not given) |  | 
5.4 | COc1ccc2[nH]c([S+]([O-])Cc3cccc(C)c3N)nc2c1 (stereo not given) | 72 | 
> 100 | Nc1ccc(C(F)(F)F)cc1C[S+]([O-])c1nc2ccccc2[nH]1 (stereo not given) | 16 | 
120 | COc1cc2nc([S+]([O-])Cc3ccccc3N)[nH]c2cc1OC (stereo not given) |  | 
4.3 | Nc1ccccc1C[S+]([O-])c1nc2ccccc2[nH]1 (stereo not given) | 53 | 
0.6 | CNc1ccccc1C[S+]([O-])c1nc2ccccc2[nH]1 (stereo not given) | 21 | 
0.8 | Cc1ccc(C)c(C[S+]([O-])c2nc3ccccc3[nH]2)c1N (stereo not given) |  | 

IC50 [1] [µM] | SMILES | inhibition in vivo at 3 mg/kg (Canis familiaris [2]) [%] | inhibition (Canis familiaris [3])
 | [O-][S+](Cc1ccccn1)c1nc2ccccc2[nH]1 (stereo not given) [TIMOPRAZOLE] | 68 | 
12 | Nc1ccccc1C[S+]([O-])c1nc2cc(Cl)ccc2[nH]1 (stereo not given) |  | 
10 | Cc1cc(N)c(C[S+]([O-])c2nc3ccccc3[nH]2)c(C)c1C (stereo not given) |  | 
> 100 | COC(=O)c1cccc(C[S+]([O-])c2nc3ccccc3[nH]2)c1N (stereo not given) | 28 | 
2.6 | CCCCc1ccc(N)c(C[S+]([O-])c2nc3ccccc3[nH]2)c1 (stereo not given) | 19 | 
0.2 | COc1c(C)cc(N)c(C[S+]([O-])c2nc3ccccc3[nH]2)c1C (stereo not given) | 53 | 
5.3 | CCOc1ccc2[nH]c([S+]([O-])Cc3cc(C)ccc3N)nc2c1 (stereo not given) |  | 
7.4 | Cc1cccc2[nH]c([S+]([O-])Cc3ccccc3N)nc12 (stereo not given) | 60 | 
> 100 | CCOC(=O)c1ccc(N)c(C[S+]([O-])c2nc3ccc(OC)cc3[nH]2)c1 (stereo not given) |  | 
2 | CCc1ccc(N)c(C[S+]([O-])c2nc3ccccc3[nH]2)c1 (stereo not given) | 62 | 
24 | CCOc1ccc2[nH]c([S+]([O-])Cc3ccccc3N)nc2c1 (stereo not given) |  | 
2.1 | Cc1ccc(N)c(C[S+]([O-])c2nc3ccccc3[nH]2)c1 (stereo not given) | 67 | 
0.8 | Cc1cc(C)c(N)c(C[S+]([O-])c2nc3ccccc3[nH]2)c1 (stereo not given) |  | Lethal at 10mg/kg,id
0.7 | Cc1ccc2nc([S+]([O-])Cc3ccc(C)c(C)c3N)[nH]c2c1 (stereo not given) |  | 
6.4 | Cc1c(Cl)ccc(C[S+]([O-])c2nc3ccccc3[nH]2)c1N (stereo not given) |  | 
9.3 | COc1cccc(C[S+]([O-])c2nc3ccccc3[nH]2)c1N (stereo not given) | 68 | 
2.7 | COc1cc(Cl)c(C)c(C[S+]([O-])c2nc3ccccc3[nH]2)c1N (stereo not given) |  | 
> 100 | Nc1ccc(Cl)cc1C[S+]([O-])c1nc2ccccc2[nH]1 (stereo not given) | 24 | 
24 | Nc1cc(Cl)ccc1C[S+]([O-])c1nc2ccccc2[nH]1 (stereo not given) | 13 | 
4.4 | Nc1ccccc1C[S+]([O-])c1nc2cc(C(F)(F)F)ccc2[nH]1 (stereo not given) | 37 | 
0.7 | CN(C)c1ccccc1C[S+]([O-])c1nc2ccccc2[nH]1 (stereo not given) | 14 | 
13.5 | Cc1cc2nc([S+]([O-])Cc3ccccc3N)[nH]c2cc1C (stereo not given) | 44 | 
